This is an account of results in ChEMBL document CHEMBL3351848, “Novel insights into structure and function of factor XIIIa-inhibitor tridegin” (J Med Chem, 2014).

By Kd is commonly meant the free concentration of one partner at which half of the binding sites on the other are occupied at equilibrium, for simple one-to-one binding. What is called IC50 is the concentration at which inhibition is half-maximal. As usually defined, the inhibition is the drop in the measured response relative to a control, in per cent. Low readings indicate little suppression, high ones strong suppression.

Assay [1] has as its target T1, Coagulation factor XIII A chain (Homo sapiens) (UniProt P00488).
T1 sequence (whole entry): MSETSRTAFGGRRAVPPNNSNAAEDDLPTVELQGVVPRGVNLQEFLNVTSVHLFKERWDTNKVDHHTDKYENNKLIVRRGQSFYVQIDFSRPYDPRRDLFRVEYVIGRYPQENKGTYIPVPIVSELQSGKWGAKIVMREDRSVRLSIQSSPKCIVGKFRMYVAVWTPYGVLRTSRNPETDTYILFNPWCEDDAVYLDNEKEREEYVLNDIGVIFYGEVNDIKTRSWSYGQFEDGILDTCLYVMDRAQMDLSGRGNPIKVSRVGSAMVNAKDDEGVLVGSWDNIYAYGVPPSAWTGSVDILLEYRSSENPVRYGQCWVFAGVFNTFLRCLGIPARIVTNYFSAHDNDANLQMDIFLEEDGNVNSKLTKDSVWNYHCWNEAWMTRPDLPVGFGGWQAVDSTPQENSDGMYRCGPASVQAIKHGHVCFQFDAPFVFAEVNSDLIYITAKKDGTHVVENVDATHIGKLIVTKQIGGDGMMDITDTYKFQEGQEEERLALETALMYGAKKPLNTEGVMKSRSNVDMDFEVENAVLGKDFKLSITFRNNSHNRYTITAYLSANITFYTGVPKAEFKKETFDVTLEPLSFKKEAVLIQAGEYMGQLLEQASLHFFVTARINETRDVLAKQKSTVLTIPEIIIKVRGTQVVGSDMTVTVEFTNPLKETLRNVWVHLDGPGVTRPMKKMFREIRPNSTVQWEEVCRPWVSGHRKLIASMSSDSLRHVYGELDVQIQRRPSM
Put plainly: Binding affinity to nonactivated recombinant F13A subunit (unknown origin) by microscale thermophoresis method. The essentials: (§1)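 Carboxyfluorescein-labeled peptide (2 μM solution, before mixing) in 50 mM Tris-HCl pH 7.5, 0.9% w/v NaCl, with Tween-20 to 0.1% final. Mixed with an equal volume of protein (FXIIIa, FXIII-A or FXIII-B) in the same buffer, 15 concentrations spanning 3.1 μM to 0.1 nM. After 20 min incubation, the mixture was loaded into glass capillaries and thermophoresis read three times per capillary.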
For orientation: Microscale thermophoresis detects binding through changes in fluorescence in a small temperature gradient.

Assay [2] has as its target T2, Coagulation factor XIII B chain (Homo sapiens) (UniProt P05160).
T2 sequence (whole entry): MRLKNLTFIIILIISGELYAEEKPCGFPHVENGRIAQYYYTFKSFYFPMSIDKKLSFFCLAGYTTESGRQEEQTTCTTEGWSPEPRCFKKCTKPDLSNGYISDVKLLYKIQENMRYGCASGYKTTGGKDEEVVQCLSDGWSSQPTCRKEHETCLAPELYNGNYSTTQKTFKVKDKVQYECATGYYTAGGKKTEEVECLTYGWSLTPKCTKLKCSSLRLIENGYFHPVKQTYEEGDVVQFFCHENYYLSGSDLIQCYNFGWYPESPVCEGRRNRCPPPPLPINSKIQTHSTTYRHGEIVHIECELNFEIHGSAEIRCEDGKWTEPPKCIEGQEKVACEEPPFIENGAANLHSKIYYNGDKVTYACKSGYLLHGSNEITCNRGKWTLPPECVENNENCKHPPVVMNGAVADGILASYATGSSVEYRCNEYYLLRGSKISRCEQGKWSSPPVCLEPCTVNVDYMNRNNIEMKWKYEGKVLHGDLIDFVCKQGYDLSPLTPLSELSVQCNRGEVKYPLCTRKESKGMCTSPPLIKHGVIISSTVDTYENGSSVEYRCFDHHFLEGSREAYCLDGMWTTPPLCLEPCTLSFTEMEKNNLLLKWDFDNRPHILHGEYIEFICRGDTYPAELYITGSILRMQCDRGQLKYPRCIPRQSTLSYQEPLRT
Put plainly: Binding affinity to nonactivated recombinant F13B subunit (unknown origin) by microscale thermophoresis method. The essentials: as §1

The target of assay [3] is T3, Coagulation factor XIII A chain (Homo sapiens, UniProt P00488).
T3 sequence (P00488 whole entry): T1 sequence (whole entry)
Put plainly: Binding affinity to recombinant F13A (unknown origin) by microscale thermophoresis method. Summed up: as §1

Assay [4] deals with T3, Coagulation factor XIII A chain. Nature of the assay: Inhibition of recombinant F13a (unknown origin) using H-Tyr-Glu(pNA)-Val-Lys-Val-Ile-Gly-NH2 as substrate by chromogenic assay.
Assay [5] deals with T4, Protein-glutamine gamma-glutamyltransferase (Homo sapiens) (UniProt P21980).
T4 sequence (whole entry): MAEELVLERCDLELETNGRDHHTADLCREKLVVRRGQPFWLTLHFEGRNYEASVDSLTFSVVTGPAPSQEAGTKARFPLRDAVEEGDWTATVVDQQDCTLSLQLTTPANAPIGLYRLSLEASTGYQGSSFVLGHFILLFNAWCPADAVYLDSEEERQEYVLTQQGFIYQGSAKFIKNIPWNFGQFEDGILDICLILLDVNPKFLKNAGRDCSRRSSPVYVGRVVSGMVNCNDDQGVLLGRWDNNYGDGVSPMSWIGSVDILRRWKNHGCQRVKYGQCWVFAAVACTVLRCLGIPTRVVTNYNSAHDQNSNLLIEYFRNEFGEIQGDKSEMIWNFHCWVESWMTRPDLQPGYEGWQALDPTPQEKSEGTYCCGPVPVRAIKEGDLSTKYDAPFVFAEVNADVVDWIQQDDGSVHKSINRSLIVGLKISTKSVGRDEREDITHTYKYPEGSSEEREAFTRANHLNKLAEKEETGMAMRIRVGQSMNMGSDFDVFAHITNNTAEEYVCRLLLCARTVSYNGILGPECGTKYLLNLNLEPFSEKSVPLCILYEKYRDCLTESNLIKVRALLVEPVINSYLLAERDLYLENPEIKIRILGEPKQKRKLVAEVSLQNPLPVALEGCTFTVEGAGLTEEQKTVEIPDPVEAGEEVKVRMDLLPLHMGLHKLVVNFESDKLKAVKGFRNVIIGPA
Put plainly: Inhibition of human TGase-2 using fluorogenic FRET substrate at 10 uM.

Calls of active or inactive are those of the source. The rule behind the calls is not given here. Residues, ends and D or L forms follow the SMILES beside them. *: point of attachment. X1 = O=C(c1ccccc1-c1c2ccc(=O)cc-2oc2cc(O)ccc12)*

Regarding `CC[C@H](C)[C@H](NC(=O)[C@H](CC(=O)O)NC(=O)[C@H](CC(=O)O)NC(=O)[C@H](CCSC)NC(=O)[C@@H]1CCCN1C(=O)[C@H](CCCCN)NC(=O)[C@@H](NC(=O)[C@H](CC(C)C)NC(=O)[C@H](CCC(=O)O)NC(=O)[C@H](CO)NC(=O)[C@H](CCCNC(=N)N)NC(=O)[C@@H]1CCCN1C(=O)[C@H](CCCNC(=N)N)NC(=O)c1ccccc1-c1c2ccc(=O)cc-2oc2cc(O)ccc12)[C@@H](C)CC)C(=O)N[C@@H](Cc1ccc(O)cc1)C(=O)N[C@@H](CCC(N)=O)C(=O)N[C@@H](CCCNC(=N)N)C(=O)N1CCC[C@H]1C(=O)N[C@H](C(=O)N[C@@H](CCC(=O)O)C(=O)N[C@@H](Cc1ccccc1)C(=O)N1CCC[C@H]1C(=O)N[C@@H](CC(N)=O)C(=O)N[C@@H](CC(C)C)C(=O)N1CCC[C@H]1C(=O)N[C@@H](CC(C)C)C(=O)N[C@@H](CCCCN)C(=O)N1CCC[C@H]1C(=O)N[C@@H](CCCNC(=N)N)C(=O)N[C@@H](CCC(=O)O)C(=O)O)C(C)C` (X1-RPRSELIKPMDDIYQRPVEFPNLPLKPRE-OH), the result in assay [1] and in assay [2] was inactive. Besides, the Kd in assay [3] is 800 nM.
Regarding `CC[C@H](C)[C@H](NC(=O)[C@H](CC(=O)O)NC(=O)[C@H](CC(=O)O)NC(=O)[C@H](CCSC)NC(=O)[C@@H]1CCCN1C(=O)[C@H](CCCCN)NC(=O)[C@@H](NC(=O)[C@H](CC(C)C)NC(=O)[C@H](CCC(=O)O)NC(=O)[C@H](CO)NC(=O)[C@H](CCCNC(=N)N)NC(=O)[C@@H]1CCCN1C(=O)[C@@H](N)CCCNC(=N)N)[C@@H](C)CC)C(=O)N[C@@H](Cc1ccc(O)cc1)C(=O)N[C@@H](CCC(N)=O)C(=O)N[C@@H](CCCNC(=N)N)C(=O)N1CCC[C@H]1C(=O)N[C@H](C(=O)N[C@@H](CCC(=O)O)C(=O)N[C@@H](Cc1ccccc1)C(=O)N1CCC[C@H]1C(=O)N[C@@H](CC(N)=O)C(=O)N[C@@H](CC(C)C)C(=O)N1CCC[C@H]1C(=O)N[C@@H](CC(C)C)C(=O)N[C@@H](CCCCN)C(=O)N1CCC[C@H]1C(=O)N[C@@H](CCCNC(=N)N)C(=O)N[C@@H](CCC(=O)O)C(=O)O)C(C)C` (H-RPRSELIKPMDDIYQRPVEFPNLPLKPRE-OH), the IC50 in assay [4] was determined as 2200 nM. In assay [5], the inhibition is < 10%. Moreover, the outcome in assay [1] and in assay [2] was inactive.
`CC[C@H](C)[C@H](NC(=O)CNC(=O)[C@H](CCC(N)=O)NC(=O)[C@H](Cc1cnc[nH]1)NC(=O)[C@H](Cc1c[nH]c2ccccc12)NC(=O)[C@H](CCC(=O)O)NC(=O)[C@H](CCCCN)NC(=O)[C@H](CS)NC(=O)[C@@H]1CCCN1C(=O)[C@H](CC(C)C)NC(=O)[C@H](CC(C)C)NC(=O)[C@H](CCCCN)NC(=O)c1ccccc1-c1c2ccc(=O)cc-2oc2cc(O)ccc12)C(=O)N1CCC[C@H]1C(=O)N[C@@H](CC(N)=O)C(=O)N1CCC[C@H]1C(=O)N[C@@H](CCCNC(=N)N)C(=O)N[C@@H](CS)C(=O)N[C@@H](Cc1c[nH]c2ccccc12)C(=O)N[C@@H](CS)C(=O)NCC(=O)N[C@@H](C)C(=O)N[C@@H](CC(=O)O)C(=O)N[C@@H](CC(C)C)C(=O)N[C@@H](CCC(=O)O)C(=O)N[C@@H](CS)C(=O)N[C@@H](C)C(=O)N[C@@H](CCC(N)=O)C(=O)N[C@@H](CC(=O)O)C(=O)N[C@@H](CCC(N)=O)C(=O)N[C@@H](Cc1ccc(O)cc1)C(=O)N[C@@H](CS)C(=O)N[C@@H](C)C(=O)N[C@@H](Cc1ccccc1)C(=O)N[C@H](C(=O)N1CCC[C@H]1C(=O)N[C@@H](CCC(N)=O)C(=O)N[C@@H](CS)C(=O)O)[C@@H](C)CC` (X1-KLLPCKEWHQGIPNPRCWCGADLECAQDQYCAFIPQC-OH): the outcome in assay [1] and in assay [2] was inactive. For the same compound, in assay [3], the Kd is < 100 nM.
